# Measured values from ChEMBL document CHEMBL1221348, “1,2,3-triazole analogs of combretastatin A-4 as potential microtubule-binding agents” (Bioorg Med Chem, 2010).
# Target: Tubulin (Sus scrofa, UniProt P02554+P02550)
# Assay: Inhibition of pig tubulin polymerization
# Format: protein assay
# Conditions: not given
# Method in brief: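 Porcine brain tubulin (11 mg/mL stock) was used in Mes buffer (0.1 M Mes, 1 mM EGTA, 0.5 mM MgCl2, pH 6.6) with GTP (5 mM stock) and drug in DMSO. The plate was prechilled 30 min at 4 °C. Absorbance at 350 nm was recorded at ambient temperature for 60 min against buffer+drug blanks. IC50 was taken graphically as percent of untreated control assembly.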
row,SMILES,IC50
1,COc1ccc(-n2cc(-c3cc(OC)c(OC)c(OC)c3)nn2)cc1O,> 20 µM
2,COc1ccc(-c2cn(-c3cc(OC)c(OC)c(OC)c3)nn2)cc1N,> 20 µM
3,COc1ccc(-c2cnnn2Cc2cc(OC)c(OC)c(OC)c2)cc1N,> 20 µM
4,COc1ccc(Cn2nncc2-c2cc(OC)c(OC)c(OC)c2)cc1N,> 20 µM

# Test system: K562
# Assay: Cytotoxicity against human K562 cells after 5 days by MTT assay
# Format: functional, cell-based
# Conditions: K562, 120 h
# Method in brief: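 K562 human chronic myelogenous leukemia cells were grown in antibiotic-free RPMI with 10% v/v FCS and plated at 40,000 cells/mL. Drug was dissolved in DMSO and serially diluted in medium, with a drug-free control. Plates were incubated 5 days at 37 °C in 5% CO2. MTT was added for 3 h and the formazan dissolved in DMSO. OD was read at 540 and 690 nm to derive the growth-inhibitory dose.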
row,SMILES,IC50
1,COc1ccc(-c2cn(-c3cc(OC)c(OC)c(OC)c3)nn2)cc1Br,> 10 µM
2,COc1ccc(-n2cc(-c3cc(OC)c(OC)c(OC)c3)nn2)cc1O,3.2 µM
3,COc1ccc(Cn2cc(-c3cc(OC)c(OC)c(OC)c3)nn2)cc1O,> 10 µM
4,COc1ccc(-c2cn(Cc3cc(OC)c(OC)c(OC)c3)nn2)cc1O,> 10 µM
5,COc1ccc(-n2cc(-c3cc(OC)c(OC)c(OC)c3)nn2)cc1Br,> 10 µM
6,COc1ccc(Cn2cc(-c3cc(OC)c(OC)c(OC)c3)nn2)cc1Br,> 10 µM
7,COc1ccc(-c2cn(-c3cc(OC)c(OC)c(OC)c3)nn2)cc1,> 10 µM
8,COc1ccc(-c2cnnn2Cc2cc(OC)c(OC)c(OC)c2)cc1[N+](=O)[O-],> 10 µM
9,COc1ccc(Cn2nncc2-c2cc(OC)c(OC)c(OC)c2)cc1O,1.83 µM
10,COc1ccc(Cn2nncc2-c2cc(OC)c(OC)c(OC)c2)cc1,8.66 µM
11,COc1ccc(-c2cn(Cc3cc(OC)c(OC)c(OC)c3)nn2)cc1,> 10 µM
12,COc1ccc(-n2cc(-c3cc(OC)c(OC)c(OC)c3)nn2)cc1,> 10 µM
13,COc1ccc(-c2cn(Cc3cc(OC)c(OC)c(OC)c3)nn2)cc1N,> 10 µM
14,COc1ccc(-c2cn(Cc3cc(OC)c(OC)c(OC)c3)nn2)cc1Br,> 10 µM
15,COc1ccc(-c2cnnn2Cc2cc(OC)c(OC)c(OC)c2)cc1N,0.38 µM
16,COc1ccc(-c2cn(-c3cc(OC)c(OC)c(OC)c3)nn2)cc1[N+](=O)[O-],> 10 µM
17,COc1ccc(-c2cnnn2Cc2cc(OC)c(OC)c(OC)c2)cc1,5.56 µM
18,COc1ccc(-c2cn(-c3cc(OC)c(OC)c(OC)c3)nn2)cc1O,> 10 µM
19,COc1ccc(-c2cn(Cc3cc(OC)c(OC)c(OC)c3)nn2)cc1[N+](=O)[O-],> 10 µM
20,COc1ccc(Cn2cc(-c3cc(OC)c(OC)c(OC)c3)nn2)cc1N,> 10 µM
21,COc1ccc(-n2cc(-c3cc(OC)c(OC)c(OC)c3)nn2)cc1[N+](=O)[O-],> 10 µM
22,COc1ccc(Cn2nncc2-c2cc(OC)c(OC)c(OC)c2)cc1N,0.73 µM
23,COc1ccc(Cn2nncc2-c2cc(OC)c(OC)c(OC)c2)cc1Br,> 10 µM
24,COc1ccc(-c2cnnn2Cc2cc(OC)c(OC)c(OC)c2)cc1Br,> 10 µM
25,COc1ccc(-n2cc(-c3cc(OC)c(OC)c(OC)c3)nn2)cc1N,> 10 µM
26,COc1ccc(Cn2cc(-c3cc(OC)c(OC)c(OC)c3)nn2)cc1,> 10 µM
27,COc1ccc(-c2cnnn2Cc2cc(OC)c(OC)c(OC)c2)cc1O,0.53 µM
28,COc1ccc(Cn2nncc2-c2cc(OC)c(OC)c(OC)c2)cc1[N+](=O)[O-],> 10 µM
29,COc1ccc(Cn2cc(-c3cc(OC)c(OC)c(OC)c3)nn2)cc1[N+](=O)[O-],> 10 µM
